Results taken from ChEMBL document CHEMBL1150302, “Aminoacyl-tRNA synthetase inhibitors as potent and synergistic immunosuppressants” (J Med Chem, 2008).
Calls of active or inactive are those of the source. The rule behind the calls is not given here.

What was measured:
[1] = system: PBMC; assay: Immunosuppressive activity against human PBMC assessed as inhibition of allogenic mixed lymphocyte reaction; format: functional, cell-based
Outline: (§1)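 Responder cells taken from the Ficoll-plasma interface, washed three times (0.12 × 10⁶), cocultured for 6 days with mitomycin C-treated RPMI 1788 stimulator cells (0.045 × 10⁶) and compound in RPMI 1640 with 10% fetal calf serum. Pulsed after five days with 1 µCi methyl-³H thymidine, harvested 18 h later and counted. cpm converted to % inhibition versus compound-free MLR.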

[2] = system: PBMC; assay: Immunosuppressive activity against human PBMC assessed as inhibition of allogenic mixed lymphocyte reaction at 0.0004 uM; format: functional; outline: as §1
[3] = system: PBMC; assay: Immunosuppressive activity against human PBMC assessed as inhibition of allogenic mixed lymphocyte reaction at 0.0008 uM; format: functional; outline: as §1
[4] = system: PBMC; assay: Immunosuppressive activity against human PBMC assessed as inhibition of allogenic mixed lymphocyte reaction at 1.0 uM; format: functional; outline: as §1
[5] = system: PBMC; assay: Immunosuppressive activity against human PBMC assessed as inhibition of allogenic mixed lymphocyte reaction at 0.5 uM; format: functional; outline: as §1
[6] = system: PBMC; assay: Immunosuppressive activity against human PBMC assessed as inhibition of allogenic mixed lymphocyte reaction at 0.06 uM; format: functional; outline: as §1
[7] = system: PBMC; assay: Immunosuppressive activity against human PBMC assessed as inhibition of allogenic mixed lymphocyte reaction at 0.01 uM; format: functional; outline: as §1
[8] = system: PBMC; assay: Immunosuppressive activity against human PBMC assessed as inhibition of allogenic mixed lymphocyte reaction at 0.08 uM; format: functional; outline: as §1
[9] = system: PBMC; assay: Immunosuppressive activity against human PBMC assessed as inhibition of allogenic mixed lymphocyte reaction at 0.1 uM; format: functional; outline: as §1
[10] = system: PBMC; assay: Immunosuppressive activity against human PBMC assessed as inhibition of allogenic mixed lymphocyte reaction upto 10 uM; format: functional, cell-based; outline: as §1

SMILES	IC50 [1]	further results
Nc1ncnc2c1ncn2[C@@H]1CO[C@H](COS(=O)(=O)NC(=O)[C@H](Cc2ccccc2)NCc2ccccc2)[C@@H](O)[C@H]1O	80 nM	
CO[C@H]1C[C@@H]2CC[C@@H](C)[C@@](O)(O2)C(=O)C(=O)N2CCCC[C@H]2C(=O)O[C@H]([C@H](C)C[C@@H]2CC[C@@H](O)[C@H](OC)C2)CC(=O)[C@H](C)/C=C(\C)[C@@H](O)[C@@H](OC)C(=O)[C@H](C)C[C@H](C)/C=C/C=C/C=C/1C [SIROLIMUS]		inhibition at 0.0004 µM [2]: 13.1%; inhibition at 0.0008 µM [3]: 32.5%
CSCC[C@H](N)C(=O)NS(=O)(=O)OC[C@H]1O[C@@H](n2cnc3c(N)ncnc32)[C@H](F)[C@@H]1O	400 nM	
C[C@H](N)C(=O)NS(=O)(=O)OC[C@H]1OC[C@@H](n2cnc3c(N)ncnc32)C[C@@H]1O	5500 nM	
CSCC[C@H](N)C(=O)NS(=O)(=O)OC[C@H]1OC[C@@H](n2cnc3c(N)ncnc32)C[C@@H]1O	5500 nM	
Nc1ncnc2c1ncn2[C@@H]1CO[C@H](COS(=O)(=O)NC(=O)[C@@H](N)Cc2c[nH]cn2)[C@@H](O)C1	6700 nM	
NCCCC[C@H](N)C(=O)NS(=O)(=O)OC[C@H]1O[C@@H](n2cnc3c(N)ncnc32)[C@H](O)[C@@H]1O	1000 nM	inhibition at 1 µM [4]: 67%
Nc1ncnc2c1ncn2[C@@H]1O[C@H](COS(=O)(=O)NC(=O)[C@@H](N)CC(=O)O)[C@@H](O)[C@H]1O	2400 nM	
Nc1ncnc2c1ncn2[C@@H]1O[C@H](COS(=O)(=O)NC(=O)[C@@H]2CCN2)[C@@H](O)[C@H]1O	600 nM	
Nc1ncnc2c1ncn2[C@@H]1O[C@H](COS(=O)(=O)NC(=O)[C@@H]2CCCN2)[C@@H](O)[C@H]1F	300 nM	
Nc1ncnc2c1ncn2[C@@H]1O[C@H](COS(=O)(=O)NC(=O)[C@@H](N)Cc2c[nH]cn2)[C@@H](O)[C@H]1F	450 nM	
C[C@@H](O)[C@H](N)C(=O)NS(=O)(=O)OC[C@H]1O[C@@H](n2cnc3c(N)ncnc32)[C@H](O)[C@@H]1O	5200 nM	
C[C@H](N)C(=O)NS(=O)(=O)OC[C@H]1OC[C@@H](n2cnc3c(N)ncnc32)[C@H](O)[C@@H]1O	300 nM	inhibition at 0.5 µM [5]: 68%
CC[C@H](N)C(=O)NS(=O)(=O)OC[C@H]1O[C@@H](n2cnc3c(N)ncnc32)[C@H](O)[C@@H]1O	5500 nM	
CC[C@H](C)[C@H](N)C(=O)NS(=O)(=O)OC[C@H]1O[C@@H](n2cnc3c(N)ncnc32)[C@H](O)[C@@H]1O	5600 nM	
Nc1ncnc2c1ncn2[C@@H]1O[C@H](COS(=O)(=O)NC(=O)[C@@H]2CSCN2)[C@@H](O)[C@H]1O	550 nM	
CC(C)C[C@H](N)C(=O)NS(=O)(=O)OC[C@H]1O[C@@H](n2cnc3c(N)ncnc32)[C@H](F)[C@@H]1O	450 nM	
C/C=C/C[C@@H](C)[C@@H](O)[C@H]1C(=O)N[C@@H](CC)C(=O)N(C)CC(=O)N(C)[C@@H](CC(C)C)C(=O)N[C@@H](C(C)C)C(=O)N(C)[C@@H](CC(C)C)C(=O)N[C@@H](C)C(=O)N[C@H](C)C(=O)N(C)[C@@H](CC(C)C)C(=O)N(C)[C@@H](CC(C)C)C(=O)N(C)[C@@H](C(C)C)C(=O)N1C [CYCLOSPORINE]		inhibition at 0.06 µM [6]: 65.7%; inhibition at 0.01 µM [7]: 32%; inhibition at 0.08 µM [8]: 75.2%
Nc1ncnc2c1ncn2[C@@H]1O[C@H](COS(=O)(=O)NC(=O)[C@@H](N)Cc2cnc[nH]2)[C@@H](O)[C@H]1O	1000 nM	inhibition at 0.1 µM [9]: 12.4%
Nc1ncnc2c1ncn2[C@@H]1O[C@H](COS(=O)(=O)NC(=O)[C@@H](N)Cc2ccccc2)[C@@H](O)[C@H]1O [PHESA]	1000 nM	inhibition at 0.1 µM [9]: 10.7%; inhibition at 0.5 µM [5]: 53.4%
NCC(=O)NS(=O)(=O)OC[C@H]1O[C@@H](n2cnc3c(N)ncnc32)[C@H](O)[C@@H]1O	800 nM	
C[C@H](N)C(=O)NS(=O)(=O)OC[C@H]1O[C@@H](n2cnc3c(N)ncnc32)[C@H](O)[C@@H]1O [ALASA]	1700 nM	inhibition at 0.1 µM [9]: 6.5%; inhibition at 0.5 µM [5]: 4.9%
CC(C)[C@H](N)C(=O)NS(=O)(=O)OC[C@H]1O[C@@H](n2cnc3c(N)ncnc32)[C@H](O)[C@@H]1O	5600 nM	
CCC[C@H](N)C(=O)NS(=O)(=O)OC[C@H]1O[C@@H](n2cnc3c(N)ncnc32)[C@H](O)[C@@H]1O	4700 nM	

SMILES	IC50 [1]	further results
C/C(=C\C(=O)OCCCCCCCCC(=O)O)C[C@@H]1OC[C@H](C[C@@H]2O[C@H]2[C@@H](C)[C@H](C)O)[C@@H](O)[C@H]1O		Activity [10]: inactive
Nc1ncnc2c1ncn2[C@@H]1CO[C@H](COS(=O)(=O)NC(=O)[C@@H]2CCCN2)[C@@H](O)[C@H]1O	750 nM	
CSCC[C@H](N)C(=O)NS(=O)(=O)OC[C@H]1O[C@@H](n2cnc3c(N)ncnc32)[C@H](O)[C@@H]1O	500 nM	inhibition at 0.5 µM [5]: 28.4%
CC(C)C[C@H](N)C(=O)NS(=O)(=O)OC[C@H]1O[C@@H](n2cnc3c(N)ncnc32)[C@H](O)[C@@H]1O [LEUSA]	1100 nM	inhibition at 0.1 µM [9]: 16%; inhibition at 0.5 µM [5]: 16.3%
Nc1ncnc2c1ncn2[C@@H]1CO[C@H](COS(=O)(=O)NC(=O)[C@@H]2CCCN2)[C@@H](O)C1	2800 nM	
N=C(N)NCCC[C@H](N)C(=O)NS(=O)(=O)OC[C@H]1OC[C@@H](n2cnc3c(N)ncnc32)[C@H](O)[C@@H]1O	600 nM	
Nc1ncnc2c1ncn2[C@@H]1O[C@H](COS(=O)(=O)NC(=O)[C@@H](N)Cc2ccc(O)cc2)[C@@H](O)[C@H]1O	5600 nM	
C[C@H](N)C(=O)NS(=O)(=O)OC[C@H]1O[C@@H](n2cnc3c(N)ncnc32)[C@H](F)[C@@H]1O	400 nM	
CC(C)C[C@H](N)C(=O)NS(=O)(=O)OC[C@H]1OC[C@@H](n2cnc3c(N)ncnc32)C[C@@H]1O	6800 nM	
Nc1ncnc2c1ncn2[C@@H]1O[C@H](COS(=O)(=O)NC(=O)[C@H](Cc2ccccc2)NCc2ccccc2)[C@@H](O)[C@H]1O	200 nM	inhibition at 0.1 µM [9]: 31.1%
Nc1ncnc2c1ncn2[C@@H]1O[C@H](COS(=O)(=O)NC(=O)[C@@H]2CCCN2)[C@@H](O)[C@H]1O	700 nM	inhibition at 0.1 µM [9]: -2.7%; inhibition at 0.5 µM [5]: 18.6%
C=C(C)CC(N)C(=O)NS(=O)(=O)OC[C@H]1O[C@@H](n2cnc3c(N)ncnc32)[C@H](O)[C@@H]1O (mixture of isomers)	550 nM	
Nc1ncnc2c1ncn2[C@@H]1O[C@H](COS(=O)(=O)NC(=O)[C@@H](N)CO)[C@@H](O)[C@H]1O	4800 nM	
NC(=O)C[C@H](N)C(=O)NS(=O)(=O)OC[C@H]1O[C@@H](n2cnc3c(N)ncnc32)[C@H](O)[C@@H]1O	300 nM	
N=C(N)NCCC[C@H](N)C(=O)NS(=O)(=O)OC[C@H]1O[C@@H](n2cnc3c(N)ncnc32)[C@H](O)[C@@H]1O	1000 nM	
Nc1ncnc2c1ncn2[C@@H]1O[C@H](COS(=O)(=O)NC(=O)[C@@H](N)CCC(=O)O)[C@@H](O)[C@H]1O	4900 nM	
Nc1ncnc2c1ncn2[C@@H]1O[C@H](COS(=O)(=O)NC(=O)[C@@H](N)CS)[C@@H](O)[C@H]1O	400 nM	
NC(=O)CC[C@H](N)C(=O)NS(=O)(=O)OC[C@H]1O[C@@H](n2cnc3c(N)ncnc32)[C@H](O)[C@@H]1O	800 nM	
N=C(N)NCCC[C@H](N)C(=O)NS(=O)(=O)OC[C@H]1OC[C@@H](n2cnc3c(N)ncnc32)C[C@@H]1O	600 nM	
CSCC[C@H](N)C(=O)NS(=O)(=O)OC[C@H]1OC[C@@H](n2cnc3c(N)ncnc32)[C@H](O)[C@@H]1O	5200 nM	
Nc1ncnc2c1ncn2[C@@H]1O[C@H](COS(=O)(=O)NC(=O)[C@@H](N)Cc2c[nH]c3ccccc23)[C@@H](O)[C@H]1O	500 nM	inhibition at 0.1 µM [9]: 2.3%; inhibition at 0.5 µM [5]: 27.6%
CC(C)C[C@H](N)C(=O)NS(=O)(=O)OC[C@H]1OC[C@@H](n2cnc3c(N)ncnc32)[C@H](O)[C@@H]1O	1000 nM	
Nc1ncnc2c1ncn2[C@@H]1CO[C@H](COS(=O)(=O)NC(=O)[C@@H](N)Cc2c[nH]cn2)[C@@H](O)[C@H]1O	1200 nM	
